Data published in ChEMBL document CHEMBL4406820, “Novel reverse thia-analogs of fosmidomycin: Synthesis and antiplasmodial activity” (Eur J Med Chem, 2019).
Activity calls are given as the source filed them. The calls are words filed in the database; no cut-off is given here.

Experiments:
Plasmodium falciparum [1] = assay: Antimalarial activity against asexual blood stages of Plasmodium falciparum 3D7 infected in human erythrocytes incubated for 3 days by ELISA; type: functional, organism-based; conditions: 3D7, 72 h
Summary of the method: (§1)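 Asexual blood-stage P. falciparum cultured in human erythrocytes; growth measured by HRP2 double-site sandwich ELISA. IC50 values are the mean of two independent double determinations.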

[2] = target: T1, 1-deoxy-D-xylulose 5-phosphate reductoisomerase, apicoplastic (Plasmodium falciparum (isolate 3D7)) (UniProt Q8IKG4); assay: Inhibition of recombinant Plasmodium falciparum IspC expressed in Escherichia coli using 1-deoxy-D-xylulose 5-phosphate as substrate preincubated for 2 days followed by substrate addition in presence of Tris HCL at pH 7.6 by photometric assay
T1 sequence (whole entry): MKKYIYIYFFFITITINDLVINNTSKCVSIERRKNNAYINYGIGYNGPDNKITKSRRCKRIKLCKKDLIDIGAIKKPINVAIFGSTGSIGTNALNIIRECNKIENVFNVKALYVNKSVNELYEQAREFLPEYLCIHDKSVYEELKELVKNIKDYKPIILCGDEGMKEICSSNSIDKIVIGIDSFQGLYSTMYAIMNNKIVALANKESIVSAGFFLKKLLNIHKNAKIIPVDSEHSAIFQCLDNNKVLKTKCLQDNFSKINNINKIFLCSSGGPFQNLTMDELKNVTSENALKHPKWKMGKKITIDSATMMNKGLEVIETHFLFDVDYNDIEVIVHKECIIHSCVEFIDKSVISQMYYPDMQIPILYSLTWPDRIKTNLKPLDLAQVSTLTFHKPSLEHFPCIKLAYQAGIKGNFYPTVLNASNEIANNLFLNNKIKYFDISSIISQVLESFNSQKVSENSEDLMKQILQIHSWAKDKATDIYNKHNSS
Summary of the method: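 Racemate or single enantiomer (0.6–0.7 mM) held in 100 mM Tris-HCl pH 7.6 with 0.02% NaN3 at 22–23 °C. Aliquots taken at 0, 24 and 48 h and frozen at −80 °C. All aliquots then assayed in parallel for IC50 against P. falciparum IspC: 340 nm NADPH read-out with 0.5 mM DXP.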

[3] = target: T1, 1-deoxy-D-xylulose 5-phosphate reductoisomerase, apicoplastic (Plasmodium falciparum (isolate 3D7)); assay: Inhibition of recombinant Plasmodium falciparum IspC expressed in Escherichia coli using 1-deoxy-D-xylulose 5-phosphate as substrate preincubated for 7 days followed by substrate addition in presence of Tris HCL at pH 7.6 by photometric assay
Plasmodium falciparum [4] = assay: Antimalarial activity against asexual blood stages of Plasmodium falciparum Dd2 infected in human erythrocytes incubated for 3 days by ELISA; type: functional, organism-based; conditions: Dd2, 72 h; summary of the method: as §1
Klebsiella pneumoniae [5] = assay: Antimicrobial activity against Klebsiella pneumoniae ATCC 700603 incubated for 18 hrs by microbroth dilution assay; type: functional; conditions: ATCC 700603, 18 h
Acinetobacter baumannii [6] = assay: Antimicrobial activity against Acinetobacter baumannii ATCC BAA747 incubated for 18 hrs by microbroth dilution assay; type: functional; conditions: ATCC BAA747, 18 h
[7] = Selectivity index, ratio of IC50 for human HeLa cells to IC50 for Plasmodium falciparum 3D7; type: toxicity; conditions: read-out: Ratio IC50
Summary of the method: (§2)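 Cytotoxicity on HeLa monolayers quantified spectrophotometrically, given as the mean of two independent double determinations. SI is HeLa IC50 divided by the P. falciparum 3D7 IC50.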

Acinetobacter baumannii [8] = assay: Antimicrobial activity against Acinetobacter baumannii ATCC BAA 1605 incubated for 18 hrs by microbroth dilution assay; type: functional; conditions: ATCC BAA 1605, 18 h
Klebsiella pneumoniae [9] = assay: Antimicrobial activity against Klebsiella pneumoniae ATCC 13883 incubated for 18 hrs by microbroth dilution assay; type: functional; conditions: ATCC 13883, 18 h
[10] = Apparent permeability in human Caco2 cells by LC-MS/MS analysis; type: ADME, cell-based; conditions: Caco-2
Summary of the method: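 Compound applied to a polarized Caco2 monolayer. Concentrations measured over time by LC-MS/MS in donor medium, acceptor medium and cells; Papp calculated. Atenolol served as a reference compound.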

Escherichia coli [11] = assay: Antimicrobial activity against Escherichia coli ATCC 25922 incubated for 18 hrs by microbroth dilution assay; type: functional; conditions: ATCC 25922, 18 h
Pseudomonas aeruginosa = assay: Antimicrobial activity against Pseudomonas aeruginosa ATCC 27853 incubated for 18 hrs by microbroth dilution assay; type: functional; conditions: ATCC 27853, 18 h
[12] = Stability of compound in pH 7.6 PBS buffer assessed as parent compound remaining incubated for 72 by HPLC analysis; type: physicochemical
Summary of the method: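 Compound dissolved at 1 mg/mL in phosphate buffer pH 7.6 (Ph. Eur.) and shaken at room temperature for 72 h. Samples at 0, 1, 3, 6, 24 and 72 h (n = 3) run by C18 reversed-phase HPLC with an acetonitrile/water gradient containing 0.1% TFA. Decomposition taken from the loss of peak area at 254 nm.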

[13] = tested on: Mycobacterium tuberculosis; assay: Antimycobacterial activity against Mycobacterium tuberculosis H37Rv incubated for 5 days by resazurin dye based assay; type: functional; conditions: 120 h
HeLa = assay: Cytotoxicity against human HeLa cells assessed as reduction in cell viability incubated for 24 hrs by neutral red assay; type: cell-based; summary of the method: as §2
Escherichia coli [14] = assay: Antimicrobial activity against Escherichia coli ATCC BAA 2469 incubated for 18 hrs by microbroth dilution assay; type: functional; conditions: ATCC BAA 2469, 18 h

| SMILES | IC50 (Plasmodium falciparum [1]) | inhibition [2] | inhibition [3] | IC50 (Plasmodium falciparum [4]) | MIC (Klebsiella pneumoniae [5]) | MIC (Acinetobacter baumannii [6]) | selectivity ratio [7] | MIC (Acinetobacter baumannii [8]) | MIC (Klebsiella pneumoniae [9]) | Papp [10] | MIC (Escherichia coli [11]) | MIC (Pseudomonas aeruginosa) | Stability [12] | MIC [13] | IC50 (HeLa) | MIC (Escherichia coli [14]) |
| --- | --- | --- | --- | --- | --- | --- | --- | --- | --- | --- | --- | --- | --- | --- | --- | --- |
| CN(O)C(=O)CS[C@@H](c1ccccc1)P(=O)(O)O | 0.087 µM | Active | Active | 0.14 µM |  |  |  |  |  |  |  |  |  |  |  |  |
| CN(O)C(=O)CSC(c1ccccc1)P(=O)(O)O (racemic) | 0.19 µM |  |  | 0.26 µM | > 100 µM | > 100 µM | > 37000 | > 100 µM | > 100 µM | 1.4 nm/s | > 100 µM | > 100 µM | > 95% | > 100 µM | > 1000 µM | > 100 µM |
| CN(O)C(=O)CS[C@H](c1ccccc1)P(=O)(O)O | > 130 µM | Active | Active | > 130 µM |  |  |  |  |  |  |  |  |  |  |  |  |
